Reference: ChEMBL document CHEMBL1137238, “The synthesis and SAR of 2-amino-pyrrolo[2,3-d]pyrimidines: a new class of Aurora-A kinase inhibitors” (Bioorg Med Chem Lett, 2006)

Experiments:
[1] = biological target: T1, Cyclin-dependent kinase 4 (Homo sapiens, UniProt P11802); experiment: Inhibition of retinoblastoma phosphorylation by CDK4; type: functional
Summary of the method: (§1)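 Purified CDK4 incubated with compounds and retinoblastoma protein substrate in 100 mM Hepes pH 7.5, 75 mM NaCl, 2 mM DTT, 10 mM MgCl2, 30 μM ATP. Stopped after 35 min. Rb phosphorylation at Ser795 measured colorimetrically with a phospho-specific antibody.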

[2] = biological target: Proto-oncogene tyrosine-protein kinase Src (Homo sapiens, UniProt P12931); experiment: Inhibition of c-src
Sequence of Proto-oncogene tyrosine-protein kinase Src (P12931 2-536 limits assumed): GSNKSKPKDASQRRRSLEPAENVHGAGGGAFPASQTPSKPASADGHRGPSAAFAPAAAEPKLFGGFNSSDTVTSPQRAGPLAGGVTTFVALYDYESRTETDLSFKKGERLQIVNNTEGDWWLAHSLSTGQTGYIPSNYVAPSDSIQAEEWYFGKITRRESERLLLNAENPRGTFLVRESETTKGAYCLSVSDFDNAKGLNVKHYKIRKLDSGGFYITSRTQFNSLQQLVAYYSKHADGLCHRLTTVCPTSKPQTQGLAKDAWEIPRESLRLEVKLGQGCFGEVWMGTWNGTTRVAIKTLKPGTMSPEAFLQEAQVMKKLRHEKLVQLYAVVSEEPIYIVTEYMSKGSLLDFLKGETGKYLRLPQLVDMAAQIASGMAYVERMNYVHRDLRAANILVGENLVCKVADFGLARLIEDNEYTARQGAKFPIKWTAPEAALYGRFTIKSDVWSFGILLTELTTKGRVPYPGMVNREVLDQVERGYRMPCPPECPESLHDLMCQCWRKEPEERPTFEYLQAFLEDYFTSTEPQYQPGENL

[3] = biological target: Cyclin-dependent kinase 1 (Homo sapiens, UniProt P06493); experiment: Inhibition of CDK1
Sequence of Cyclin-dependent kinase 1 (P06493 whole entry): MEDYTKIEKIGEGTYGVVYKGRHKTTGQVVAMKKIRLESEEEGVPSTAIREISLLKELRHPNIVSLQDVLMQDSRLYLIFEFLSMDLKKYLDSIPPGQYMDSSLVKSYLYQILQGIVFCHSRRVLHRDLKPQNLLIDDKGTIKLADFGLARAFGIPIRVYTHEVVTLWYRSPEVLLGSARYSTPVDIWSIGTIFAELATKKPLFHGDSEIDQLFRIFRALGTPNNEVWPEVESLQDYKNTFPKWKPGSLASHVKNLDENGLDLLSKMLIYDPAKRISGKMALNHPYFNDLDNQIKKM

[4] = biological target: Cyclin-dependent kinase 7 (Homo sapiens, UniProt P50613); experiment: Inhibition of CDK7
Sequence of Cyclin-dependent kinase 7 (P50613 whole entry): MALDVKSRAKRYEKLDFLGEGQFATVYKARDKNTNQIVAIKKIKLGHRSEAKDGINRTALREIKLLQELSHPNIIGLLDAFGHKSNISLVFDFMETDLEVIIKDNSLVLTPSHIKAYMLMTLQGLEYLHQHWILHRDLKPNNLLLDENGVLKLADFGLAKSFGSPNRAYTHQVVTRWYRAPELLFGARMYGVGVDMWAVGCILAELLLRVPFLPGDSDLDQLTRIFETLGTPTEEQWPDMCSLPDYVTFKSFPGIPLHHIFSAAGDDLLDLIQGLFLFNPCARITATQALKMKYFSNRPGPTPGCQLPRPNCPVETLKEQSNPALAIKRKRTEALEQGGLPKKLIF

[5] = biological target: T1, Cyclin-dependent kinase 4; experiment: Inhibition of CDK4; summary of the method: as §1
[6] = biological target: Insulin receptor (Homo sapiens, UniProt P06213); experiment: Inhibition of IRK
Sequence of Insulin receptor (P06213 28-758 limits assumed): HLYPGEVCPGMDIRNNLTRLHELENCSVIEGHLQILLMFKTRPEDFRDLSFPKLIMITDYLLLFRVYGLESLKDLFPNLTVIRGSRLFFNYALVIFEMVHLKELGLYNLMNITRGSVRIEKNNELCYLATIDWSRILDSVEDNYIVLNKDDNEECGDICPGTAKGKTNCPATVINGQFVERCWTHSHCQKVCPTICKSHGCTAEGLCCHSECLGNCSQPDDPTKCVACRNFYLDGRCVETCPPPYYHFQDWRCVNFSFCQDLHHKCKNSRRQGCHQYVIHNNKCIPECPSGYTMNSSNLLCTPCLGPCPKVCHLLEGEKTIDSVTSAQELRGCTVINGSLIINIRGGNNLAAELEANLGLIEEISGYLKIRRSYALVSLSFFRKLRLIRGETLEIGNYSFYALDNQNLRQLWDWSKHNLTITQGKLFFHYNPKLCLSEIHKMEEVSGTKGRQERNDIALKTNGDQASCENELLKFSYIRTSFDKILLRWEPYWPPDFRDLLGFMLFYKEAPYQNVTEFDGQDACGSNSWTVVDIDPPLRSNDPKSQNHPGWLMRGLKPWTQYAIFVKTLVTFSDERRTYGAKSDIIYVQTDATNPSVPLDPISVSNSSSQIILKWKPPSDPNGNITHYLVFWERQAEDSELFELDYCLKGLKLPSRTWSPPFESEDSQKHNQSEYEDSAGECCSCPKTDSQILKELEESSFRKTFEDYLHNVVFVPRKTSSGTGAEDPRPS
Sequence of Insulin receptor (P06213 763-1382 limits assumed): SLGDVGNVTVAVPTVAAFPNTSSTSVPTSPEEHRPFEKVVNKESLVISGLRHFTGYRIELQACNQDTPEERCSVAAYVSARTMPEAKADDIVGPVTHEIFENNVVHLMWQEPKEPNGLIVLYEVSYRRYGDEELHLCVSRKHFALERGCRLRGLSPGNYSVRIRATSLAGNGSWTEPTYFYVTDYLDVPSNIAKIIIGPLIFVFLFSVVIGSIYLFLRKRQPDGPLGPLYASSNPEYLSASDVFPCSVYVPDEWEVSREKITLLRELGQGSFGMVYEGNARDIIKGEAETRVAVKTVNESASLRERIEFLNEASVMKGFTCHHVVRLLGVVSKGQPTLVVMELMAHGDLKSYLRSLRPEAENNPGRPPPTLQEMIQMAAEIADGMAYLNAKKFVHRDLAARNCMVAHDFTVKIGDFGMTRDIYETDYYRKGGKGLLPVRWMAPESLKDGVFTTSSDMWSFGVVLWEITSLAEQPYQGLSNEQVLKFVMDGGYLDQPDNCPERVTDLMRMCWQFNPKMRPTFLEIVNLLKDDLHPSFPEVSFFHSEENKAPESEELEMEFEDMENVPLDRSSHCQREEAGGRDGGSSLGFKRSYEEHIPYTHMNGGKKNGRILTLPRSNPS

[7] = biological target: BDNF/NT-3 growth factors receptor (Homo sapiens, UniProt Q16620); experiment: Inhibition of TrkB
Sequence of BDNF/NT-3 growth factors receptor (Q16620 whole entry): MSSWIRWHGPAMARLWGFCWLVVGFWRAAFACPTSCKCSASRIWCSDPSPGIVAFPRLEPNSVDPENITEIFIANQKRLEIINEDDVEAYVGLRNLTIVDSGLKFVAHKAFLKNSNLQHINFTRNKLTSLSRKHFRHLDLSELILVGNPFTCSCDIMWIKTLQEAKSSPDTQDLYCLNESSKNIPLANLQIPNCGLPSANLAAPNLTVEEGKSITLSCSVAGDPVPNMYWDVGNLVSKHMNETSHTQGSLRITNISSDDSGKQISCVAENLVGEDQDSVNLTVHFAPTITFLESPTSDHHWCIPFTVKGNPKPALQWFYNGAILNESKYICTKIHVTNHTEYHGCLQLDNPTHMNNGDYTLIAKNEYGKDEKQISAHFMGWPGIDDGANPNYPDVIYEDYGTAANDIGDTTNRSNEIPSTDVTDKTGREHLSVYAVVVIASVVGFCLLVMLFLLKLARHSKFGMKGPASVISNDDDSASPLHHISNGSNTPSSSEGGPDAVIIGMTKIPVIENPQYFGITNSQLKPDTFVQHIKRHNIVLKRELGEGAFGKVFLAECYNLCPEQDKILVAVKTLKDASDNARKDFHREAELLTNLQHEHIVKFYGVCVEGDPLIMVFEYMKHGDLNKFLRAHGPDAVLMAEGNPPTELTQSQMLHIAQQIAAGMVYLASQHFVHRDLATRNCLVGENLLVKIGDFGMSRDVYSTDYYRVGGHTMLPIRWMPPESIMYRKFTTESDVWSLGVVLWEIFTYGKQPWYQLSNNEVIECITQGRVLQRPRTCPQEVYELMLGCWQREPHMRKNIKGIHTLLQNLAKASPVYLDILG

[8] = biological target: Vascular endothelial growth factor receptor (Homo sapiens, UniProt P17948+P35916+P35968); experiment: Inhibition of VEGFR; type: protein assay
[9] = biological target: Platelet-derived growth factor receptor (Homo sapiens, UniProt P09619+P16234); experiment: Inhibition of PDGFR; type: protein-complex assay
[10] = biological target: Aurora kinase A (Mus musculus) (UniProt P97477); experiment: Inhibition of Aurora-A
Sequence of Aurora kinase A (Mus musculus) (P97477 whole entry, looked up): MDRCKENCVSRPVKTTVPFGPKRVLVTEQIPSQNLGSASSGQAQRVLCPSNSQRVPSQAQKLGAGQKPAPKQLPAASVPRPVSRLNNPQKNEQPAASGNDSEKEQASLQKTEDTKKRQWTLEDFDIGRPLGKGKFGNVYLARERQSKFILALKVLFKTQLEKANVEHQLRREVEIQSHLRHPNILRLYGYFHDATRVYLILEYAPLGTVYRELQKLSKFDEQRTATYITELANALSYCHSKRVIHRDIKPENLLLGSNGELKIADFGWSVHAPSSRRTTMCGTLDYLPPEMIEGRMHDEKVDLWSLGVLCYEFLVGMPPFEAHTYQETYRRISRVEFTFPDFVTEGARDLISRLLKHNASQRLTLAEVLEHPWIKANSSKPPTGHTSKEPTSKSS

T1 sequence (P11802 whole entry): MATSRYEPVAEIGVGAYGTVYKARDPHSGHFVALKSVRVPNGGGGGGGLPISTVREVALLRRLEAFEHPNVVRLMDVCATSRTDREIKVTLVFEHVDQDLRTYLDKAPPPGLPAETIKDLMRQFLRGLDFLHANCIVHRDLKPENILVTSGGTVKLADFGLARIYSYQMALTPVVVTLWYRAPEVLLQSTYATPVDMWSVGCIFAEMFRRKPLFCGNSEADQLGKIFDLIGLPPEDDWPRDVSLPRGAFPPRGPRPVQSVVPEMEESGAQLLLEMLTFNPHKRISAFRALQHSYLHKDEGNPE

IC50 [1] [nM]	Structure (SMILES)	other results
1400	CN1CCN(c2ccc(Nc3ncc4ccn(-c5cccnc5)c4n3)cc2)CC1	–
31	CN1CCN(c2ccc(Nc3ncc4ccn(C5CCCCC5)c4n3)cc2)CC1	IC50 [2]: 710 nM; IC50 [3]: 1600 nM; IC50 [4]: 1500 nM; IC50 [5]: 31 nM; IC50 [6]: 1000 nM; IC50 [7]: 160 nM; IC50 [8]: 100 nM; IC50 [9]: 290 nM; IC50 [10]: 47 nM
29	CN1CCN(c2ccc(Nc3ncc4ccn(C5CC6CCC5C6)c4n3)cc2)CC1 (centres undefined)	–
110	COCCN1CCN(c2ccc(Nc3ncc4ccn(C5CCCCC5)c4n3)cc2)CC1	–
350	O=C(O)Cc1cccc(Nc2ncc3ccn(C4CCCCC4)c3n2)c1	–
1000	O=S1(=O)CCN(c2ccc(Nc3ncc4ccn(C5CCCCC5)c4n3)cc2)CC1	–
340	COc1cccc(-n2ccc3cnc(Nc4ccc(N5CCN(C)CC5)cc4)nc32)c1	–
600	c1cc(N2CCOCC2)ccc1Nc1ncc2ccn(C3CCCCC3)c2n1	–
2000	CN1CCN(c2ccc(Nc3ncc4ccn(-c5cccc(S(C)(=O)=O)c5)c4n3)cc2)CC1	–
2100	CN1CCN(c2ccc(Nc3ncc4ccn(C5Cc6ccccc6C5)c4n3)cc2)CC1	–
